In ChEMBL document CHEMBL3244198, “Hetacillin (R)- and (S)-sulfoxides. Synthesis and structure-activity relationships” (1978) one finds MIC and ED50 data, which are given here for four compounds.

Common to all, as to type: functional
In assay [1] the test system is Proteus mirabilis. The assay can be described thus: Antibacterial activity against Proteus mirabilis 9900 by two-fold serial dilution technique. A digest of the protocol:
(§1)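 MIC read as µg/mL from twofold serial dilutions of each compound in nutrient broth, tested against the named strain.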

Assay [2] deals with Staphylococcus aureus. Put plainly: Antibacterial activity against Staphylococcus aureus 9537 by two-fold serial dilution technique. The method, boiled down:
as §1

Assay [3] concerns Escherichia coli. Put plainly: Antibacterial activity against Escherichia coli 15119 by two-fold serial dilution technique. The method, boiled down:
as §1

In assay [4] the test system is Streptococcus pneumoniae. The assay can be described thus: Antibacterial activity against Streptococcus pneumoniae 9585 by two-fold serial dilution technique. The method, boiled down:
as §1

In assay [5] the test system is Proteus vulgaris. Put plainly: Antibacterial activity against Proteus vulgaris 9716 by two-fold serial dilution technique. The method, boiled down:
as §1

The subject of assay [6] is Staphylococcus aureus. Put plainly: Antibacterial activity against penicillin-resistant Staphylococcus aureus 9606 by two-fold serial dilution technique. A digest of the protocol:
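MIC (µg/mL) was determined by twofold serial dilution in nutrient broth against penicillin-resistant S. aureus 9606.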

Assay [7] has as its system Streptococcus pyogenes. Put plainly: Antibacterial activity against Streptococcus pyogenes 9604 by two-fold serial dilution technique. The method, boiled down: as §1
Assay [8] relates to Streptococcus pyogenes. Put plainly: Antibacterial activity against Streptococcus pyogenes A9604 infected in po dosed mouse assessed as mouse survival administered at 3.5 hrs post-infection measured for 5 days. The conditions noted are these: read-out: PD50. A digest of the protocol: (§2)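 Mice were challenged intraperitoneally with about 1.3 × 10^3 S. pyogenes A9604 per mouse, diluted in brain heart infusion broth to give a uniform lethal infection. Fourfold compound dilutions were given intramuscularly or orally at 1 and 3.5 h postinfection. Survivors were followed for 5 days. PD50 is the total dose (mg/kg) protecting 50% of mice, calculated by the Spearman-Kärber method.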

Assay [9] has as its system Streptococcus pyogenes. The assay can be described thus: Antibacterial activity against Streptococcus pyogenes A9604 infected in mouse assessed as mouse survival administered intramuscularly at 1 hr post-infection measured for 5 days. The conditions noted are these: A9604, im, read-out: PD50. The method, boiled down: as §2

Values after ≈ are worked out from the molar mass of the structure shown. Some results are limits rather than exact numbers.

In general, MIC refers to the smallest concentration in the dilution series that meets the test's criterion for growth inhibition. Higher therefore signals weaker potency. As to `CC1(C)N=C(c2ccccc2)C(=O)N1[C@@H]1C(=O)N2[C@@H]1[S@+]([O-])C(C)(C)[C@@H]2C(=O)O`, the MIC is over 125 µg/mL in [1]; over 8 µg/mL in [2]; over 125 µg/mL in assay [3]; 1 µg/mL (≈ 2.48 µM) in assay [4]; over 125 µg/mL in assay [5]; over 125 µg/mL in assay [6]. This compound gave an MIC in assay [7] of 1 µg/mL (≈ 2.48 µM).

As for `CC1(C)N[C@H](c2ccccc2)C(=O)N1[C@@H]1C(=O)N2[C@@H]1[S@+]([O-])C(C)(C)[C@@H]2C(=O)O`, the ED50 is 9.4 mg/kg in assay [8] and 3.1 mg/kg in assay [9]. Further, the MIC in assay [1] is 1 µg/mL (≈ 2.47 µM); in assay [2] it was 1 µg/mL (≈ 2.47 µM); in [3] it was 8 µg/mL (≈ 19.7 µM); in [4], 0.13 µg/mL (≈ 0.321 µM); in [5] it was 1 µg/mL (≈ 2.47 µM); in [6] it was over 125 µg/mL. Further, it took 0.13 µg/mL (≈ 0.321 µM) to inhibit growth in assay [7] (MIC).

As to `CC1(C)N[C@H](c2ccccc2)C(=O)N1[C@@H]1C(=O)N2[C@@H]1[S@@+]([O-])C(C)(C)[C@@H]2C(=O)O`, the ED50 in assay [8] is over 25 mg/kg; in assay [9] it was 9.6 mg/kg. Besides, the MIC in [1] was 4 µg/mL (≈ 9.86 µM); in [2], 4 µg/mL (≈ 9.86 µM); in assay [3], 32 µg/mL (≈ 78.9 µM); in assay [4], 0.5 µg/mL (≈ 1.23 µM); in [5] it was 4 µg/mL (≈ 9.86 µM); in assay [6], over 125 µg/mL. In assay [7], this compound displayed an MIC of 0.5 µg/mL (≈ 1.23 µM).

With `CC1(C)S[C@@H]2[C@H](N3C(=O)[C@@H](c4ccccc4)NC3(C)C)C(=O)N2[C@H]1C(=O)O` [HETACILLIN], the values for the ED50 in [8] and in assay [9] were 0.3 mg/kg and 0.2 mg/kg, respectively. In addition, the MIC in assay [1] is 0.13 µg/mL (≈ 0.334 µM); in [2], 0.016 µg/mL (≈ 0.0411 µM); in assay [3] it was 1 µg/mL (≈ 2.57 µM); in assay [4], 0.004 µg/mL (≈ 0.0103 µM); in assay [5] it was 0.13 µg/mL (≈ 0.334 µM); in assay [6] it was over 125 µg/mL. Moreover, it took 0.004 µg/mL (≈ 0.0103 µM) to inhibit growth in [7] (MIC).
